The values that follow come from ChEMBL document CHEMBL4028903 (J Med Chem, 2017).

The nature of data set [1]: Solubility of the compound in fasted state simulated intestinal fluid at pH 6.8. The class given is physicochemical.
For data set [2], the system named is Rattus norvegicus. Description: In vivo agonist activity at FXR in po dosed Sprague-Dawley rat assessed as induction of FGF15 protein level in plasma administered once daily for 14 days measured 24 hrs post last dose on day 14. The class given is functional, organism-based.
Data set [3] in a line: Drug uptake in Sprague-Dawley rat plasma at 0.03 mg/kg, po qd administered via gavage measured 7 hrs post last dose on day 14 by LC-MS/MS analysis. The class given is ADME, organism-based.
The nature of data set [4]: Drug uptake in Sprague-Dawley rat liver at 0.03 mg/kg, po qd administered via gavage measured 1 hr post last dose on day 14 by LC-MS/MS analysis. The class given is ADME, organism-based. The conditions noted are these: read-out: Drug uptake. In short, it runs like this:
(§1)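 Drug concentration in liver was quantified from tissue homogenates, so these are total levels. Unbound liver concentration was not determined.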

Data set [5] is described as follows: Drug uptake in Sprague-Dawley rat liver at 0.01 mg/kg, po qd administered via gavage measured 7 hrs post last dose on day 14 by LC-MS/MS analysis. The class given is ADME, organism-based. To be noted: read-out: Drug uptake. In short, it runs like this:
as §1

Data set [6] in a line: Drug uptake in Sprague-Dawley rat liver at 0.003 mg/kg, po qd administered via gavage measured 1 hr post last dose on day 14 by LC-MS/MS analysis. It is filed as ADME, organism-based. The conditions noted are these: read-out: Drug uptake. Summed up:
as §1

Data set [7] deals with Rattus norvegicus. Description: Dose normalized AUC (0 to 24 hrs) in Sprague-Dawley rat at 3 mg/kg, po qd administered via gavage measured on day 1 by LC-MS/MS analysis. The conditions noted are these: in vivo. The class given is ADME, organism-based.
A short description of data set [8]: Cmax in Sprague-Dawley rat at 0.3 mg/kg, po qd administered via gavage measured on day 1 by LC-MS/MS analysis. Details: dose 0.3 mg/kg, route oral. The conditions noted are these: in vivo. It is filed as ADME, organism-based.
Data set [9] is described as follows: Clearance in dog at 0.5 mg/kg, iv by LC-MS/MS analysis. The class given is ADME, organism-based, Canis lupus familiaris. To be noted: in vivo. Summed up: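 Single IV dose given as a solution. Mouse received 5 mg/kg in 75% PEG300:25% D5W. Dog received 0.5 mg/kg in 20% PEG300, 5% solutol and 75% carbonate buffer pH = 8.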
Data set [10] in a line: Oral bioavailability in rat at 1 mg/kg administered via gavage by LC-MS/MS analysis. To be noted: in vivo. It is filed as ADME, organism-based. Summed up:
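IV dosing used a solution in 75% PEG300:25% D5W for mouse and rat, and a solution in 20% PEG300, 5% solutol, 75% carbonate buffer pH 8 for dog. PO dosing used a suspension in 0.5% methylcellulose, 0.5% Tween80, 99% water for all three species.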

The next data set deals with Mus musculus. The data set is described as follows: Drug metabolism in mouse assessed as glycine conjugated metabolite formation at 5 mg/kg, iv or 10 mg/kg, po administered via gavage by LC-MS/MS analysis. The class given is ADME, organism-based. The conditions noted are these: in vivo.

In brackets after ≈: the same amount, converted by molar mass. Activity calls are given as the source filed them. No cut-off for these calls is given here.

Turning to `O=C(O)c1cc(F)c2nc(N3C4CCC3CC(OCc3c(-c5ccccc5OC(F)(F)F)noc3C3CC3)C4)sc2c1` (stereo unspecified), the solubility in data set [1] was 600 µM (≈ 362 µg/mL). In addition, the result with Rattus norvegicus [2] was inactive. For the same compound, the concentration at 7 h in data set [3] amounted to 1.16 nM; in data set [5] it was 5.18 nM. In addition, the concentration at 1 h in [4] came to 11.9 nM; in [6], 2.92 nM. In the data set on Rattus norvegicus [7], this compound returned an AUC/dose of 448 nM·h. In data set [8], this compound came in with a Cmax of 13.5 nM. In data set [9], this compound yielded a clearance of 1.5 mL/min/kg. The compound further registered a bioavailability in [10] of 10%. The Drug metabolism entry with Mus musculus is given as “Metabolite_Notdetected”.

As usually defined, the solubility is the dissolved amount per volume that the medium holds. The low end stands for little dissolved substance, the high end for much dissolved substance. What is called Cmax is the maximum level reached in the sampled fluid or tissue. The term clearance denotes the rate of elimination divided by the concentration. Broadly, the bioavailability is the share of a dose that reaches the circulation, judged against a reference dose that is usually intravenous. Higher therefore signals good availability.
